# Measurements: PMC8634121 (Brain, 2021)
# Legend:
# [1] = biological target: T1, SAM-TIR protein (human SARM1) (Homo sapiens, UniProt Q6SZW1); experiment: Washout assay with plate-bound SAM-TIR; type: biochemical; conditions: 2 h treatment, plates rinsed, assayed 60 min after removal of compound
# T1 sequence (Q6SZW1 408-700): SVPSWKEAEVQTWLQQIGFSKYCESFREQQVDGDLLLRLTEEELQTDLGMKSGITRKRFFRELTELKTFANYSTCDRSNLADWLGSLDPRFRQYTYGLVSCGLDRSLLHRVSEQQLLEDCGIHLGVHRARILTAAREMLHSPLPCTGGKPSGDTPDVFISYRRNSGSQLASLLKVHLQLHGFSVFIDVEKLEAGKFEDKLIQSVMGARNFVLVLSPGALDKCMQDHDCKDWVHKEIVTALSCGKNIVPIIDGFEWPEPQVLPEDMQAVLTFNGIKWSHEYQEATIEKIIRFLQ
# Procedure, shortened: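 SAM-TIR lysate (30 µg/ml total protein) was captured via its Strep-tag on Strep-Tactin XT plates, and unbound material was rinsed off. Bound enzyme was exposed to test compound for 2 h, rinsed, then held in assay solution without NAD+ for 0, 10 or 60 min. Wells were rinsed again, and activity was started by adding NAD+. A reversible reference inhibitor was run alongside.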
# [2] = tested on: mouse DRG neurons; experiment: Axon degeneration assay after axotomy in mouse DRG cultures; type: cell-based; conditions: 3 h pulse at 10 µM, compound removed, axotomy immediately; examined 16-72 h
# Procedure, shortened: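 Embryonic day 13.5 C57BL/6J mouse DRGs were trypsin/EDTA-dissociated (37°C, 15 min) and spot-plated at 5000 cells/well on poly-D-lysine/laminin in Neurobasal/B27 with NGF, uridine and fluorodeoxyuridine. At DIV 6–7, cultures got a 3 h pulse of test compound at 10 µM (from 10 mM DMSO stock; […] DMSO final). Compound was rinsed out, […]. Axons were manually cut with a micro-blade, then PFA-fixed and immunostained.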
compound,measurement,setting,value
Ic1cccc2cnccc12 [DSRM-3716],SARM1 inhibition after compound removal,[1],Substantial loss of inhibition
same,axonal protection after compound removal,[2],completely lost
